{"source": "paper PMC4066402", "about": "(Genes & Development, 2014)", "molecules": {"B1": {"name": "Schizosaccharomyces pombe RNA guanylyltransferase (GTase) Pce1, wild type, as the covalent Pce1–GMP intermediate (enzyme)", "chain": "SMAPSEKDIEEVSVPGVLAPRDDVRVLKTRIAKLLGTSPDTFPGSQPVSFSKKHLQALKEKNYFVCEKSDGIRCLLYMTEHPRYENRPSVYLFDRKMNFYHVEKIFYPVENDKSGKKYHVDTLLDGELVLDIYPGGKKQLRYLVFDCLACDGIVYMSRLLDKRLGIFAKSIQKPLDEYTKTHMRETAIFPFLTSLKKMELGHGILKLFNEVIPRLRHGNDGLIFTCTETPYVSGTDQSLLKWKPKEMNTIDFMLKLEFAQPEEGDIDYSAMPEFQLGVWEGRNMYSFFAFMYVDEKEWEKLKSFNVPLSERIVECYLDDENRWRFLRFRDDKRDANHISTVKSVLQSIEDGVSKEDLLKEMPIIREAYYNRKKPSVTKRKLDETSNDDAPAIKKVAKESEKEI", "modifications": "Lys67 covalently guanylylated (lysyl-Nζ-GMP)"}, "B2": {"name": "Pce1-G276R (enzyme)", "chain": "B1 chain with G277R", "modifications": "guanylylated in vitro (Pce1–GMP)"}, "B3": {"name": "BODIPY-FL-Spt5 CTD-(801–898): N(Cys)-Spt5-(801–898) labeled with BODIPY-FL at the N terminus via maleimide chemistry (protein, UniProt O13936 801-898, looked up, fragment)", "chain": "ISTADGPNVPNWAQGARTPAVANGSRTPAWNTGSRTPAWNSGSKTPAWNSGSRTPAWNSGNKTPAWNAGSRTPAWNSGNKTPAWNVGNKTPAWNSGAK", "modifications": "N-terminal Cys, BODIPY-FL label"}, "B4": {"name": "Spt5-(801–898): purified recombinant Spt5-(801–898), composed of 10 nonamer repeats (protein, UniProt O13936 801-898, looked up, fragment)", "chain": "B3 chain"}, "B5": {"name": "Spt5 CTD composed of 10 nonamer repeats: Spt5 CTD composed of 10 nonamer repeats (protein, UniProt O13936 801-898, looked up, fragment)", "chain": "B3 chain"}}, "key": {"[1]": {"molecular_target": "T1, BODIPY-FL-N(Cys)-Spt5-(801–898) (S. pombe) (UniProt O13936)", "T1 sequence (O13936 801-898, looked up)": "B3 chain", "assay": "fluorescence polarisation"}, "[2]": {"molecular_target": "T2, Pce1 G276R (Schizosaccharomyces pombe, UniProt P40997, G276R)", "T2 sequence (P40997 1-402 G276R)": "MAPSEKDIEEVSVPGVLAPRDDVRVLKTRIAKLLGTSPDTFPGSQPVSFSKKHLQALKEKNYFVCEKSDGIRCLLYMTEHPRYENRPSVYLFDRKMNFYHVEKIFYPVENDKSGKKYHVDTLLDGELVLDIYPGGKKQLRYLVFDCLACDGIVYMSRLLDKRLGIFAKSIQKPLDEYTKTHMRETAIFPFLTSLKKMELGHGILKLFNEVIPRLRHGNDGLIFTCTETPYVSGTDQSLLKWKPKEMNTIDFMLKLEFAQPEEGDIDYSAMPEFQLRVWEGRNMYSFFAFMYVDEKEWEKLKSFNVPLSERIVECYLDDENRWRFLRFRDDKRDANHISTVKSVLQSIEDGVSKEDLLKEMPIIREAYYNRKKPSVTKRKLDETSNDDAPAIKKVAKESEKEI", "assay": "Fluorescence polarization binding of Spt5 CTD-", "design": "species or system S. pombe", "in_short": "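Tag-free Pce1–GMP (His6Smt3 fusion made in E. coli, Ulp1-cleaved, gel-filtered, then guanylylated with 1 mM GTP/5 mM MgCl2 for 30 min on ice) was titrated against BODIPY-FL-N(Cys)-Spt5-(801–898) in 20 mM Tris-HCl, 4 mM DTT. Incubation was 15 min on ice. Read-out was polarization at ex 485/em 538 nm. Kd came from single-site fits, using a receptor-depletion model where half-saturation approached the ligand concentration.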"}, "[3]": {"molecular_target": "T3, Pce1 (Schizosaccharomyces pombe, UniProt P40997)", "T3 sequence (P40997 1-402)": "T2 sequence (P40997 1-402 G276R) with R276G", "assay": "Competition between labeled and unlabeled Spt5 CTD-", "assay_type": "binding, S. pombe", "details": "1 μM Pce1 preincubated with untagged Spt5 CTD-(801–898) 15 min on ice, then 0.3 μM BODIPY-FL-Spt5 CTD-(801–898); pH 8.0; three independent experiments ± SEM"}, "[4]": {"tested_on": "Pce1", "details": "His tag affinity chromatography assay; ref Pei and Shuman 2002; cited from earlier work"}}, "note": "Substitutions are numbered along the chain they refer to.", "data": [{"molecule": "B1", "values": [{"measurement": "Kd", "setting": "[1]", "value": 1.19, "unit": "µM"}]}, {"molecule": "B2", "values": [{"measurement": "Kd", "setting": "[1]", "value": 28.8, "unit": "µM"}]}, {"molecule": "B3", "values": [{"measurement": "decrement in binding affinity", "setting": "[2]; Pce1-G276R vs wild-type Pce1", "value": 24, "unit": "fold"}, {"measurement": "Kd", "setting": "[2]; Pce1 G276R, 300 nM labeled ligand, pH 8.0, 50 mM NaCl, read at 23°C, triplicate", "value": "28.8 ± 4.3", "unit": "µM"}]}, {"molecule": "B4", "values": [{"measurement": "Ki", "setting": "[3]", "value": "0.61 ± 0.2", "unit": "µM"}]}, {"molecule": "B5", "values": [{"measurement": "Pce1 binding to Spt5 CTD, dependence on number of nonamer repeats", "setting": "[4]", "value": "bound well"}]}]}
